Assay results as given in ChEMBL document CHEMBL4400512, “Searching for new agents active against Candida albicans biofilm: A series of indole derivatives, design, synthesis and biological evaluation” (Eur J Med Chem, 2019).
Values after ≈ are worked out from the molar mass of the structure shown.

Legend:
Candida albicans [1] = test: Antibiofilm activity against Candida albicans ATCC 10231 assessed as inhibition of mature biofilm formation by XTT reduction assay; format: functional
Method in brief: (§1)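 Biofilm assay after Pierce et al., with compound applied either during biofilm formation or to 24 h pre-formed (mature) biofilm. Read-out is metabolic activity of cells in the biofilm by XTT reduction. BMIC50 is the lowest concentration giving a 50% drop relative to untreated growth control. Tested in triplicate, at least two experiments on separate dates; median reported.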

Candida albicans [2] = test: Antibiofilm activity against Candida albicans ATCC 10231 assessed as inhibition of biofilm formation by XTT reduction assay; format: functional; method in brief: as §1
Candida albicans [3] = test: Antifungal activity against planktonic form of Candida albicans ATCC 10231 by broth microdilution method; format: organism-based; settings: in vitro
Method in brief: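 CLSI M27-A3 broth microdilution. Cells grown on Sabouraud dextrose agar at 35°C for 24 h; final inoculum 1×10^3–5×10^3 cells/mL. Compounds from DMSO stocks, final DMSO below 1%, final range 256–0.25 µg/mL. Controls were DMSO 1% and fluconazole reference. MIC50 is the lowest concentration giving ≥50% growth inhibition. Three independent experiments in duplicate; median reported.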

[4] = Toxicity in Galleria mellonella larvae assessed as larval survival at 500 ug/ml after 24 hrs relative to control
Method in brief: (§2)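 Ten healthy larvae per group, stored at 15°C in the dark. Each got a 20 µL injection into the haemocoel via the last left proleg, with compound freshly made in sterile water containing <1% v/v DMSO. Larvae were incubated at 30°C and survival scored every 24 h; death was no movement on stimulation plus cuticle discolouration. Controls were untreated, pierced-only and vehicle. Mean % survival of two independent experiments.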

[5] = Toxicity in Galleria mellonella larvae assessed as larval survival at 100 ug/ml after 24 hrs relative to control; method in brief: as §2
[6] = Toxicity in Galleria mellonella larvae assessed as larval survival at 50 ug/ml after 24 hrs relative to control; method in brief: as §2
[7] = Toxicity in Galleria mellonella larvae assessed as larval survival at 10 ug/ml after 24 hrs relative to control; method in brief: as §2
[8] = Toxicity in Galleria mellonella larvae assessed as larval survival at 5 ug/ml after 24 hrs relative to control; method in brief: as §2
[9] = Toxicity in Galleria mellonella larvae assessed as larval survival at 500 ug/ml after 48 hrs relative to control; method in brief: as §2
[10] = Toxicity in Galleria mellonella larvae assessed as larval survival at 100 ug/ml after 48 hrs relative to control; method in brief: as §2
[11] = Toxicity in Galleria mellonella larvae assessed as larval survival at 50 ug/ml after 48 hrs relative to control; method in brief: as §2
[12] = Toxicity in Galleria mellonella larvae assessed as larval survival at 10 ug/ml after 48 hrs relative to control; method in brief: as §2
[13] = Toxicity in Galleria mellonella larvae assessed as larval survival at 5 ug/ml after 48 hrs relative to control; method in brief: as §2
[14] = Toxicity in Galleria mellonella larvae assessed as larval survival at 500 ug/ml after 72 hrs relative to control; method in brief: as §2
[15] = Toxicity in Galleria mellonella larvae assessed as larval survival at 100 ug/ml after 72 hrs relative to control; method in brief: as §2
[16] = Toxicity in Galleria mellonella larvae assessed as larval survival at 50 ug/ml after 72 hrs relative to control; method in brief: as §2
[17] = Toxicity in Galleria mellonella larvae assessed as larval survival at 10 ug/ml after 72 hrs relative to control; method in brief: as §2
[18] = Toxicity in Galleria mellonella larvae assessed as larval survival at 5 ug/ml after 72 hrs relative to control; method in brief: as §2
Candida albicans [19] = test: Antibiofilm activity against Candida albicans PMC 1042 assessed as inhibition of mature biofilm formation by XTT reduction assay; format: functional
Method in brief: (§3)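 Biofilm method of Pierce et al. Biofilms were treated either during formation or once mature (24 h preformed). Metabolic activity of the cells within the biofilm was read by XTT reduction. BMIC50 is the lowest concentration giving a 50% drop in metabolic activity versus the untreated growth control. At least two experiments on separate dates, triplicate, reported as median.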

Candida albicans [20] = test: Antibiofilm activity against Candida albicans PMC 1042 assessed as inhibition of biofilm formation by XTT reduction assay; format: functional; method in brief: as §3
Candida albicans [21] = test: Antifungal activity against planktonic form of Candida albicans PMC 1042 by broth microdilution method; format: organism-based; settings: in vitro
Method in brief: (§4)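 Broth microdilution per CLSI M27-A3 and M27-S4. Strains were grown on Sabouraud dextrose agar at 35°C for 24 h. Final inoculum 1×10^3–5×10^3 cells/mL. Compounds were dissolved in DMSO (final <1%); 1% DMSO served as control. Final range 256–0.25 µg/mL. MIC50 is the lowest concentration giving ≥50% growth inhibition. Three independent experiments in duplicate, median; fluconazole as reference.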

Candida albicans [22] = test: Antibiofilm activity against Candida albicans PMC 1082 assessed as inhibition of mature biofilm formation by XTT reduction assay; format: functional; method in brief: as §3
Candida albicans [23] = test: Antibiofilm activity against Candida albicans PMC 1082 assessed as inhibition of biofilm formation by XTT reduction assay; format: functional; method in brief: as §3
Candida albicans [24] = test: Antifungal activity against planktonic form of Candida albicans PMC 1082 by broth microdilution method; format: organism-based; settings: in vitro; method in brief: as §4
Candida albicans [25] = test: Antibiofilm activity against Candida albicans ATCC 10261 assessed as inhibition of mature biofilm formation by XTT reduction assay; format: functional; method in brief: as §3
Candida albicans [26] = test: Antibiofilm activity against Candida albicans ATCC 10261 assessed as inhibition of biofilm formation by XTT reduction assay; format: functional; method in brief: as §3
Candida albicans [27] = test: Antifungal activity against planktonic form of Candida albicans ATCC 10261 by broth microdilution method; format: organism-based; settings: in vitro; method in brief: as §4

Structure (SMILES) | MBIC50 (Candida albicans [1]) | MBIC50 (Candida albicans [2]) | MIC50 (Candida albicans [3]) | further results
O=C(NCCc1c[nH]c2ccccc12)c1ccccc1 | 32 µg/mL | 32 µg/mL | > 128 µg/mL | –
NCCc1c[nH]c2ccccc12 [TRYPTAMINE] | >128 µg/mL | 128 µg/mL | > 128 µg/mL | –
O=C(NCCc1c[nH]c2ccccc12)c1cccnc1 [NICOTREDOLE] | 64 µg/mL | >128 µg/mL | > 128 µg/mL | –
COc1ccc(CNCCc2c[nH]c3ccccc23)cc1[N+](=O)[O-] | 32 µg/mL | 128 µg/mL | > 128 µg/mL | –
O=[N+]([O-])c1ccccc1CNCCc1c[nH]c2ccccc12 | 8 µg/mL | 64 µg/mL | > 128 µg/mL | survival at 24 h [4]: 100%; survival at 24 h [5]: 90%; survival at 24 h [6]: 90%; survival at 24 h [7]: 100%; survival at 24 h [8]: 100%; survival at 48 h [9]: 100%; survival at 48 h [10]: 90%; survival at 48 h [11]: 90%; survival at 48 h [12]: 100%; survival at 48 h [13]: 100%; survival at 72 h [14]: 100%; survival at 72 h [15]: 90%; survival at 72 h [16]: 90%; survival at 72 h [17]: 100%; survival at 72 h [18]: 100%
OC(Cn1cncn1)(Cn1cncn1)c1ccc(F)cc1F [FLUCONAZOLE] | >128 µg/mL | 128 µg/mL | 0.5 µg/mL (≈ 1.63 µM) | MBIC50 (Candida albicans [19]): >64 µg/mL; MBIC50 (Candida albicans [20]): >64 µg/mL; MIC50 (Candida albicans [21]): 8 µg/mL (≈ 26.1 µM); MBIC50 (Candida albicans [22]): >64 µg/mL; MBIC50 (Candida albicans [23]): >64 µg/mL; MIC50 (Candida albicans [24]): 0.125 µg/mL (≈ 0.408 µM); MBIC50 (Candida albicans [25]): >64 µg/mL; MBIC50 (Candida albicans [26]): >64 µg/mL; MIC50 (Candida albicans [27]): 2 µg/mL (≈ 6.53 µM)
Clc1ccc(CNCCc2c[nH]c3ccccc23)cc1 | 32 µg/mL | 16 µg/mL | 32 µg/mL (≈ 112 µM) | –
O=[N+]([O-])c1cccc(Cl)c1CNCCc1c[nH]c2ccccc12 | 8 µg/mL | 16 µg/mL | > 128 µg/mL | –
Brc1ccccc1CNCCc1c[nH]c2ccccc12 | 16 µg/mL | 16 µg/mL | 128 µg/mL (≈ 389 µM) | –
Brc1cccc(CNCCc2c[nH]c3ccccc23)c1 | 32 µg/mL | 4 µg/mL | 64 µg/mL (≈ 194 µM) | –
O=[N+]([O-])c1ccc(CNCCc2c[nH]c3ccccc23)o1 | 16 µg/mL | 16 µg/mL | > 128 µg/mL | –
